# In ChEMBL document CHEMBL3393017, “Flavokawains B and C, melanogenesis inhibitors, isolated from the root of Piper methysticum and synthesis of analogs” (Bioorg Med Chem Lett, 2015):
# How the values were obtained:
# Tyrosinase = target: T1, Tyrosinase (Agaricus bisporus, UniProt O42713); experiment: Inhibition of mushroom tyrosinase using L-tyrosine as substrate after 20 mins by microplate reader
# T1 sequence (O42713 whole entry): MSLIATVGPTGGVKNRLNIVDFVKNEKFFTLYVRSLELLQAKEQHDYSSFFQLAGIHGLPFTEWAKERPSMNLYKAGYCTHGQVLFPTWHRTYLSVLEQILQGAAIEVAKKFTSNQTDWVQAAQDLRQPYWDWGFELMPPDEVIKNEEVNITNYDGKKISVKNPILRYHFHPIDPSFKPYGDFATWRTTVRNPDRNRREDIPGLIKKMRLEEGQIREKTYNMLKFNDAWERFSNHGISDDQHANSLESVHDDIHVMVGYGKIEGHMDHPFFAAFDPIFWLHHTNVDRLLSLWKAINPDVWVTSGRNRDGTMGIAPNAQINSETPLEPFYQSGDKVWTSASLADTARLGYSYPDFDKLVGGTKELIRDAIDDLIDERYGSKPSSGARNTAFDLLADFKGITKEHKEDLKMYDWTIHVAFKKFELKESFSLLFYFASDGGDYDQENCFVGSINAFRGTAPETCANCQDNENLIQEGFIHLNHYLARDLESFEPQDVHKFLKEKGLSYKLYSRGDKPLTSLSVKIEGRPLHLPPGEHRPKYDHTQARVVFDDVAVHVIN
# [1] = (§1) Antimelanogenic activity in mouse B16F10 cells assessed as inhibition of melanin production after 4 days; type: functional, cell-based; conditions: B16-F10, 96 h
# Procedure, shortened: (§2)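 MSH-activated B16 melanoma cells were treated in triplicate, with the medium changed daily. After 4 d the cells were lysed in 1 N NaOH, and relative melanin in the lysate was read at 400 nm. Compounds were screened at 10 ppm, and those giving >50% inhibition were retested at other concentrations to derive IC50. Viability was checked by crystal violet staining read at 590 nm.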
# B16-F10 = experiment: as §1; type: functional, cell-based; procedure, shortened: as §2
SMILES,IC50 (Tyrosinase),IC50 [1],inhibition (B16-F10)
COc1cc(O)c(C(=O)/C=C/c2ccc(O)c(O)c2)c(OC)c1,Not Active,31.6 µM,
COc1cc(O)c(C(=O)/C=C/c2cccc(O)c2)c(OC)c1,Not Active,9.9 µM,
COc1cc(O)c(C(=O)/C=C/c2c(C)cccc2C)c(OC)c1,Not Active,9.9 µM,
COc1ccc(/C=C/C(=O)c2c(O)cc(OC)cc2OC)c(OC)c1,Not Active,,
COc1ccc(/C=C/C(=O)c2c(O)cc(OC)cc2OC)cc1 [FLAVOKAWAIN A],Not Active,,
O=c1cc(CO)occ1O [KOJIC ACID],,> 500 µM,

# Further lines, with some results ahead:
IC50 (Tyrosinase),IC50 [1],SMILES,inhibition (B16-F10)
Not Active,2.7 µM,COc1cc(O)c(C(=O)/C=C/c2ccccc2C(C)C)c(OC)c1,
Not Active,3.4 µM,COc1cc(O)c(C(=O)/C=C/c2ccc(O)cc2O)c(OC)c1,
Not Active,3.8 µM,COc1cc(O)c(C(=O)/C=C/c2ccccc2OC)c(OC)c1,
Not Active,3.1 µM,COc1cccc(/C=C/C(=O)c2c(O)cc(OC)cc2OC)c1,
Not Active,3 µM,COc1cc(O)c(C(=O)/C=C/c2ccccc2C)c(OC)c1,
Not Active,2.5 µM,CCc1ccccc1/C=C/C(=O)c1c(O)cc(OC)cc1OC,
Not Active,6.9 µM,COc1cc(O)c(C(=O)/C=C/c2ccc(O)cc2)c(OC)c1 [FLAVOKAWAIN C],Dose-dependent effect
Not Active,2.3 µM,COc1cc(O)c(C(=O)/C=C/c2ccccc2O)c(OC)c1,
Not Active,7.7 µM,COc1cc(O)c(C(=O)/C=C/c2ccccc2)c(OC)c1 [FLAVOKAWAIN B],Dose-dependent effect
